Experimental findings from ChEMBL document CHEMBL1139747, “Pyridine-2-propanoic acids: Discovery of dual PPARalpha/gamma agonists as antidiabetic agents” (Bioorg Med Chem Lett, 2006) are described below.

Broadly, the clearance is the rate of elimination divided by the concentration. By half-life is commonly meant how long it takes for the measured level to halve. As usually defined, the Ki is a dissociation constant, usually derived from enzyme kinetics or from competition with a known ligand. As a reminder, the EC50 is the midpoint of the concentration-response curve. The term bioavailability denotes the share of a dose that reaches the circulation, judged against a reference dose that is usually intravenous. What is called AUC is the area under the concentration-time curve, a measure of exposure. As a reminder, the inhibition is how much of the control response was suppressed.

Test system in the first data set: not listed separately
Nature of the data set: Clearance in iv dosed Sprague-Dawley rat. Format: ADME, organism-based. The note with it: in vivo. The gist of the method: (§1)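 Male Sprague–Dawley rats were given the compound both orally and intravenously. Clearance comes from the iv leg. Half-life and AUC come from the oral leg, with AUC reported dose-normalized. Oral bioavailability compares the oral and iv exposures.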
`Cc1oc(-c2ccccc2)nc1CCOc1ccc(C[C@]2(C(=O)O)CCCO2)nc1`: the clearance turned out to be 16.7 mL/min/kg.

Test system in the next data set: not listed separately
The data set is described as follows: Half life in orally dosed Sprague-Dawley rat. Conditions: in vivo, po. The class given is ADME, organism-based. The gist of the method: as §1
Compound `Cc1oc(-c2ccccc2)nc1CCOc1ccc(C[C@]2(C(=O)O)CCCO2)nc1` had a half-life of 96 min.

The next data set deals with Mus musculus. Nature of the data set: Reduction of plasma glucose in db/db mouse at 3 mg/kg, po after 8 day.
Details: not given
On the set-up: scale not given: the % may be the effect or the level left. Format: functional.
`CN(CCOc1ccc(CC2SC(=O)NC2=O)cc1)c1ccccn1` (stereo unspecified) [ROSIGLITAZONE] registered an Activity of 51%.

For `Cc1oc(-c2ccccc2)nc1CCOc1ccc(C[C@]2(C(=O)O)CCCO2)nc1`, the Activity came to 74%.

The next data set deals with Mus musculus. Nature of the data set: Reduction of plasma glucose in db/db mouse at 30 mg/kg, po after 8 day. The class given is functional. On the set-up: scale not given: the % may be the effect or the level left.
Details: not given
With `CN(CCOc1ccc(CC2SC(=O)NC2=O)cc1)c1ccccn1` (stereo unspecified) [ROSIGLITAZONE], the Activity is given as 74%.

As for `Cc1oc(-c2ccccc2)nc1CCOc1ccc(C[C@]2(C(=O)O)CCCO2)nc1`, the Activity was 94%.

For another data set, the system named is Mus musculus. The data set is described as follows: Reduction of plasma triglycerides in db/db mouse at 3 mg/kg, po after 8 day. Format: functional.
Details: not given
On the set-up: scale not given: the % may be the effect or the level left.
As for `CN(CCOc1ccc(CC2SC(=O)NC2=O)cc1)c1ccccn1` (stereo unspecified) [ROSIGLITAZONE], the Activity is recorded as 83%.

As to `Cc1oc(-c2ccccc2)nc1CCOc1ccc(C[C@]2(C(=O)O)CCCO2)nc1`, the Activity is 105%.

In the next data set the test system is Mus musculus. The data set is described as follows: Reduction of plasma triglycerides in db/db mouse at 30 mg/kg, po after 8 day. The class given is functional. Also on record: scale not given: the % may be the effect or the level left.
Details: not given
Compound `CN(CCOc1ccc(CC2SC(=O)NC2=O)cc1)c1ccccn1` (stereo unspecified) [ROSIGLITAZONE] gave an Activity of 106%.

With `Cc1oc(-c2ccccc2)nc1CCOc1ccc(C[C@]2(C(=O)O)CCCO2)nc1`, the Activity is reported as 119%.

The subject of the next data set is Mus musculus. The data set is described as follows: Reduction of hematocrit in db/db mouse at 3 mg/kg, po after 8 day. Format: functional. On the set-up: scale not given: the % may be the effect or the level left.
Details: not given
In the case of `CN(CCOc1ccc(CC2SC(=O)NC2=O)cc1)c1ccccn1` (stereo unspecified) [ROSIGLITAZONE], the Activity is recorded as 1.2%.

On to `Cc1oc(-c2ccccc2)nc1CCOc1ccc(C[C@]2(C(=O)O)CCCO2)nc1`, for which the Activity is 4.3%.

For another data set, the system named is Mus musculus. Nature of the data set: Reduction of hematocrit in db/db mouse at 30 mg/kg, po after 8 day. On the set-up: scale not given: the % may be the effect or the level left. The class given is functional.
Details: not given
The compound `CN(CCOc1ccc(CC2SC(=O)NC2=O)cc1)c1ccccn1` (stereo unspecified) [ROSIGLITAZONE] returned an Activity of 5.2%.

`Cc1oc(-c2ccccc2)nc1CCOc1ccc(C[C@]2(C(=O)O)CCCO2)nc1`: the Activity is 4.4%.

In another data set the test system is Mus musculus. Nature of the data set: Increase in body weight in db/db mouse at 3 mg/kg, po after 8 day. The class given is functional.
Details: not given
As for `CN(CCOc1ccc(CC2SC(=O)NC2=O)cc1)c1ccccn1` (stereo unspecified) [ROSIGLITAZONE], the Activity is reported as 9.5%.

Compound `Cc1oc(-c2ccccc2)nc1CCOc1ccc(C[C@]2(C(=O)O)CCCO2)nc1` came in with an Activity of 15.5%.

In the next data set the test system is Mus musculus. Nature of the data set: Increase in body weight in db/db mouse at 30 mg/kg, po after 8 day.
Details: not given
The class given is functional.
For `CN(CCOc1ccc(CC2SC(=O)NC2=O)cc1)c1ccccn1` (stereo unspecified) [ROSIGLITAZONE], the Activity worked out at 17.4%.

The compound `Cc1oc(-c2ccccc2)nc1CCOc1ccc(C[C@]2(C(=O)O)CCCO2)nc1` registered an Activity of 20.5%.

For a further data set, the target named is T1, Peroxisome proliferator-activated receptor gamma (Homo sapiens, UniProt P37231).
T1 sequence (P37231 whole entry): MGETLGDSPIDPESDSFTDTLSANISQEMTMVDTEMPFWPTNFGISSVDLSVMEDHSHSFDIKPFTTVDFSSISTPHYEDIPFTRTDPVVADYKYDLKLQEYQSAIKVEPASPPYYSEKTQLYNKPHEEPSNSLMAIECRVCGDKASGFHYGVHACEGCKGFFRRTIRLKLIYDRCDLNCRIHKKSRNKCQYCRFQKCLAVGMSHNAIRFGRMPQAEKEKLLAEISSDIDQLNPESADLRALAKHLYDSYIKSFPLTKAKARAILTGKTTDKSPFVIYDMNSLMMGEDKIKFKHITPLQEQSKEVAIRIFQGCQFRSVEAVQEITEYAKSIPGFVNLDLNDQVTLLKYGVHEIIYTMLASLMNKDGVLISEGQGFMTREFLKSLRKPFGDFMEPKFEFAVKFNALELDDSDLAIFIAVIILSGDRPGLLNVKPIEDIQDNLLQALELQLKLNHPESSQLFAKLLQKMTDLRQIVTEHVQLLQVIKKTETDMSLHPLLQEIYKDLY
Nature of the data set: Displacement of radiolabeled darglitazone from human PPAR gamma by SPA assay.
Details: not given
Regarding `COC(Cc1ccc(OCCc2nc(-c3ccccc3)oc2C)cn1)C(=O)O` (stereo unspecified), the inhibition constant (Ki) came to 348 nM.

With `COC(C)(Cc1ccc(OCCc2nc(-c3ccccc3)oc2C)cn1)C(=O)O` (stereo unspecified), the Ki is 1600 nM.

The compound `CCOC(Cc1ccc(OCCc2nc(-c3ccccc3)oc2C)cn1)C(=O)O` (stereo unspecified) displayed an inhibitory constant (Ki) of 73 nM.

`Cc1oc(-c2ccccc2)nc1CCOc1cnc(CC2(C(=O)O)CCCO2)cn1` (stereo unspecified) returned an inhibition constant Ki of 160 nM.

The target of another data set is T2, Peroxisome proliferator-activated receptor alpha (Homo sapiens, UniProt Q07869).
T2 sequence (Q07869 whole entry): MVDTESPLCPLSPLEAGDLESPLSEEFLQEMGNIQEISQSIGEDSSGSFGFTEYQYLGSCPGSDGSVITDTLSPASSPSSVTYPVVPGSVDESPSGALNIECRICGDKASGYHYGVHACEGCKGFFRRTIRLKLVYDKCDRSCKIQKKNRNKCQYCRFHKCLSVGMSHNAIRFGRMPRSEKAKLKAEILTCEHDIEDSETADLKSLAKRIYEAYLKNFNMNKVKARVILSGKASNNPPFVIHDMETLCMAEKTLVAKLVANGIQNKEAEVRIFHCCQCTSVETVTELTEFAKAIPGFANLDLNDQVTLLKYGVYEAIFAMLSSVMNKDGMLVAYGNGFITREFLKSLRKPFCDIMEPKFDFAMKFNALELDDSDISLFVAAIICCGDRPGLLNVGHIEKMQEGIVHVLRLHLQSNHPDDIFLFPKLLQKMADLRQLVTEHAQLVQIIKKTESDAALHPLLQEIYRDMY
The data set is described as follows: Displacement of radiolabeled GW-2331 from human PPAR alpha by SPA assay.
Details: not given
In turn, `COc1ccc(-c2nc(CCOc3ccc(CC4(C(=O)O)CCCO4)nc3)c(C)o2)cc1` (stereo unspecified) gave an inhibitory constant (Ki) of 0.84 µM.

The compound `COC(Cc1ccc(OCCc2nc(-c3ccccc3)oc2C)cn1)C(=O)O` (stereo unspecified) came in with a Ki of 3.7 µM.

Compound `COC(C)(Cc1ccc(OCCc2nc(-c3ccccc3)oc2C)cn1)C(=O)O` (stereo unspecified) registered a Ki of 4.8 µM.

For the compound `CCOC(Cc1ccc(OCCc2nc(-c3ccccc3)oc2C)cn1)C(=O)O` (stereo unspecified), the Ki stood at 2 µM.

The compound `Cc1oc(-c2ccccc2)nc1CCOc1cnc(CC2(C(=O)O)CCCO2)cn1` (stereo unspecified) returned a Ki of 3.49 µM.

The next data set has as its target T1, Peroxisome proliferator-activated receptor gamma. Nature of the data set: Agonist activity at human PPAR gamma in HepG2 cells by PPAR-GAL4 transactivation assay. The class given is functional, cell-based.
Details: not given
On to `COc1ccc(-c2nc(CCOc3ccc(CC4(C(=O)O)CCCO4)nc3)c(C)o2)cc1` (stereo unspecified), for which the concentration for a half-maximal effect (EC50) was determined as 105 nM.

Take `COC(Cc1ccc(OCCc2nc(-c3ccccc3)oc2C)cn1)C(=O)O` (stereo unspecified): the concentration for a half-maximal effect (EC50) stood at 280 nM.

Take `COC(C)(Cc1ccc(OCCc2nc(-c3ccccc3)oc2C)cn1)C(=O)O` (stereo unspecified): it took 335 nM to reach a half-maximal effect (EC50).

On to `CCOC(Cc1ccc(OCCc2nc(-c3ccccc3)oc2C)cn1)C(=O)O` (stereo unspecified), for which the EC50 came to 129 nM.

The compound `Cc1oc(-c2ccccc2)nc1CCOc1cnc(CC2(C(=O)O)CCCO2)cn1` (stereo unspecified) gave an EC50 of 156 nM.

The target of another data set is T2, Peroxisome proliferator-activated receptor alpha. The data set is described as follows: Agonist activity at human PPAR alpha in HepG2 cells by PPAR-GAL4 transactivation assay. The class given is functional, cell-based.
Details: not given
The compound `COc1ccc(-c2nc(CCOc3ccc(CC4(C(=O)O)CCCO4)nc3)c(C)o2)cc1` (stereo unspecified) returned a half-maximal effective concentration (EC50) of 437 nM.

In turn, `COC(Cc1ccc(OCCc2nc(-c3ccccc3)oc2C)cn1)C(=O)O` (stereo unspecified) returned an EC50 of 3140 nM.

`COC(C)(Cc1ccc(OCCc2nc(-c3ccccc3)oc2C)cn1)C(=O)O` (stereo unspecified) displayed a half-maximal effective concentration (EC50) of 882 nM.

Regarding `CCOC(Cc1ccc(OCCc2nc(-c3ccccc3)oc2C)cn1)C(=O)O` (stereo unspecified), a half-maximal effect (EC50) was put at 1230 nM.

With `Cc1oc(-c2ccccc2)nc1CCOc1cnc(CC2(C(=O)O)CCCO2)cn1` (stereo unspecified), a half-maximal effect (EC50) was put at 1890 nM.

For another data set, the target named is T3, Peroxisome proliferator-activated receptor alpha (Homo sapiens) (UniProt Q07869).
T3 sequence (whole entry): T2 sequence (Q07869 whole entry)
Nature of the data set: Agonist activity at human PPAR alpha in HepG2 cells by PPAR-GAL4 transactivation assay relative to GW-2331. The class given is functional, cell-based.
Details: not given
In outline:
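Human PPARα–GAL4 chimera in HepG2 cells, transactivation read-out. Compounds titrated. EC50 taken as the concentration giving half of the compound's own maximal response. Percent maximal activation expressed relative to GW2331 as the standard full agonist. Where no plateau was reached, only maximal activity was reported.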
On to `COc1ccc(-c2nc(CCOc3ccc(CC4(C(=O)O)CCCO4)nc3)c(C)o2)cc1` (stereo unspecified), for which the Activity worked out at 95%.

In turn, `COC(Cc1ccc(OCCc2nc(-c3ccccc3)oc2C)cn1)C(=O)O` (stereo unspecified) registered an Activity of 95%.

For the compound `COC(C)(Cc1ccc(OCCc2nc(-c3ccccc3)oc2C)cn1)C(=O)O` (stereo unspecified), the Activity was found to be 114%.

In turn, `CCOC(Cc1ccc(OCCc2nc(-c3ccccc3)oc2C)cn1)C(=O)O` (stereo unspecified) had an Activity of 100%.

`Cc1oc(-c2ccccc2)nc1CCOc1ccc(C[C@]2(C(=O)O)CCCO2)nc1` had an Activity of 97%.

With `Cc1oc(-c2ccccc2)nc1CCOc1cnc(CC2(C(=O)O)CCCO2)cn1` (stereo unspecified), the Activity stood at 77%.

Test system in a further data set: not listed separately
The data set is described as follows: Oral bioavailability in Sprague-Dawley rat. Format: ADME, organism-based. Conditions: in vivo. The gist of the method: as §1
Take `Cc1oc(-c2ccccc2)nc1CCOc1ccc(C[C@]2(C(=O)O)CCCO2)nc1`: the bioavailability was found to be 58%.

Test system in another data set: not listed separately
Nature of the data set: AUC in orally dosed Sprague-Dawley rat. The note with it: plasma, po. The class given is ADME, organism-based. In outline: as §1
In turn, `Cc1oc(-c2ccccc2)nc1CCOc1ccc(C[C@]2(C(=O)O)CCCO2)nc1` returned an AUC of 1200 ng·h/mL.

In a further data set the target is T3, Peroxisome proliferator-activated receptor alpha (Homo sapiens). The note with it: 100 uM.
`CN(CCOc1ccc(CC2SC(=O)NC2=O)cc1)c1ccccn1` (stereo unspecified) [ROSIGLITAZONE] gave an inhibition of 45%.
